DENV2 CPE rescue = protects cells from dengue virus 2 cytopathic effect | DENV2-infected cells, cytopathic effect rescue, plate reader | 350,000 compounds, 1.7% hits | CPE inhibition, % at 9.99 µM; in the data active = CPE inhibition above about 20%, passing the limit was not always enough; inconclusive = no clear call, values can overlap the other calls; tested in BHK-21 cells
Cneo AK release = Cryptococcus neoformans lysis via adenylate kinase release; 360,000 compounds, 0.2% hits; lysis activity, % at 15 µM; C. neoformans lysis, adenylate kinase release luminescence, 4 h; normalised: neutral wells 0, clomiphene wells 100;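 active = mean lysis activity across replicates of at least 80%, whatever share of replicates individually reach that level; inactive = mean lysis activity below 80%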
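Material – log-phase Cryptococcus neoformans yeast cells · Input – 5 × 10^6 yeast cells/mL · Medium – fresh YPD growth medium · Doses – single compound concentration per well · Timing – static 4 h at 37 °C with compound, 1 h detection · Detection – adenylate kinase release luminescence · Read-out – signal increase indicating cell lysis · Control set – Clomiphene as positive lysis control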
AF4-AF9 inh = blocks AF4 peptide binding to human AF9; P42568; AID 651704; 350,000 compounds, 0.47% hits; AlphaScreen, biotin-AF4 peptide binding to FLAG-AF9; inhibition, % at 10 µM;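 active = every replicate reaching a set inhibition limit, whatever the replicate mean, cut at about 25% in these data; inconclusive = mean inhibition reaches that limit but some replicates miss it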
Target sequence (P42568 whole entry, looked up): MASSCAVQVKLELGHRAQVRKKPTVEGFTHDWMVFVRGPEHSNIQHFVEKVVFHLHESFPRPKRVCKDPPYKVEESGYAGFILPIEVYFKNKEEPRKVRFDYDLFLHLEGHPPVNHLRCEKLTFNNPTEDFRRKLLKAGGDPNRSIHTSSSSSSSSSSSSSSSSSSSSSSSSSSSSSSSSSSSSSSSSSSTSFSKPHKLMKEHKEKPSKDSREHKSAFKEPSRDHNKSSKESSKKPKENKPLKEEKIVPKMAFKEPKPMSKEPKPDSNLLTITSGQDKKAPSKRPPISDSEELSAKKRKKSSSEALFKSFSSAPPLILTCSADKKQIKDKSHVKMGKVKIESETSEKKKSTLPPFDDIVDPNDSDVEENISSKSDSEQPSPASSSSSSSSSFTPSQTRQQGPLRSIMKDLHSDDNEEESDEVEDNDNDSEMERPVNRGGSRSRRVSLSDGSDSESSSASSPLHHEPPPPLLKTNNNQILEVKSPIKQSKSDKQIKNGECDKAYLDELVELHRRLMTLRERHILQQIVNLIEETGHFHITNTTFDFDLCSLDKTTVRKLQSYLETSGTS
Ecoli rRNA inh = selective bacterial rRNA inhibition in E. coli. GFP signal change (wild-type ribosome), % (no concentration beside the values). E. coli WT GFP vs humanized-ribosome RFP mutants, fluorescence, 24 h; stronger effect = lower value; DMSO median 0, no signal -100. 350,000 compounds, 1.6% hits;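 active = significant combined selectivity score with lowered wild-type GFP, culture density cut under 30%, mutant RFP and density less affected; inactive = any of these conditions unmet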
PfHsp90 set2 = inhibits growth of yeast expressing Plasmodium falciparum Hsp90 | S. cerevisiae expressing PfHsp90, BacTiter-Glo ATP, 48 h; yeast lacking PDR1 and PDR3 efflux regulators | inhibition, % at 9.4 µM | 310,000 compounds, 0.32% hits | AID 504621;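 active = every replicate shows inhibition above about 80%, whatever the replicate mean, limit read from the data; inconclusive = mean inhibition reaches the set limit but some replicate falls short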
S100A4 MyoIIA = inhibitors of human S100A4 binding to myosin IIA peptide. P26447. S100A4/TAMRA-MyoIIA peptide fluorescence polarization. inhibition, % at 10.7 µM. 360,000 compounds, 0.14% hits;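 active = mean inhibition of at least 70% across replicates, with every replicate also reaching that level; inconclusive = mean inhibition reaches 70% but some replicates fall short; inactive = mean inhibition below 70%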
Target sequence (P26447 whole entry, looked up): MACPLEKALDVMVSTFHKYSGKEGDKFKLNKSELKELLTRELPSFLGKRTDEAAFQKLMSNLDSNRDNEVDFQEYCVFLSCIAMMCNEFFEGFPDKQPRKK
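assay system = human S100A4 monomer with TAMRA-labelled myosin IIA peptide | also added = labelled myosin peptide probe, 5 nM | incubation = 5 min between mix addition and reading | control set = DMSO and TFP controls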
Each line names hits and unclear results; the compound was inactive in the other large screens. This is a sample that favours compounds with a hit; in the whole collection about 3.2% have one here.

C#CCOCCOCCOCCNc1nc(N2CCOCC2)nc(N2CCN(C(=O)[C@H](Cc3ccc(O)cc3)n3cc([C@@H](N)CC(C)C)nn3)CC2)n1	DENV2 CPE rescue 20
O=C(Cc1ccncc1)NCC[C@H]1CC[C@H](NC(=O)C2CC2)[C@@H](CO)O1	none (no result: PfHsp90 set2)
COC(=O)[C@@H]1[C@@H](CO)[C@@H]2Cn3c(ccc(-c4ccccc4F)c3=O)[C@@H]2N1C(=O)c1ccccn1	none (no result: PfHsp90 set2)
CN(Cc1ccc(F)cc1)C(=O)c1ccc(NS(=O)(=O)c2ccc3[nH]c(=O)[nH]c3c2)cc1	none (no result: Cneo AK release, PfHsp90 set2)
C[C@@H]1CN([C@H](C)CO)C(=O)c2c(c3ccccc3n2C)-c2ccccc2CO[C@H]1CN(C)S(=O)(=O)c1ccccc1	S100A4 MyoIIA 131 (no result: PfHsp90 set2)
CCC(=O)Nc1ccc2c(c1)OC[C@H](C)N(C(=O)c1cnccn1)C[C@H](C)[C@H](OC)CN(C)C2=O	none (no result: DENV2 CPE rescue, Cneo AK release, AF4-AF9 inh, PfHsp90 set2, S100A4 MyoIIA)
COc1ccc2c3c([nH]c2c1)[C@H](CO)N(CC1CC1)CC31CCN(C(=O)c2ccccc2F)CC1	none (no result: Cneo AK release, PfHsp90 set2)
CCOC(=O)CSc1nnc(-c2ccc(OC)cc2)n1CC	none (no result: DENV2 CPE rescue, AF4-AF9 inh, Ecoli rRNA inh, S100A4 MyoIIA)
Cc1cc(C)c2[nH]c(=O)c(CN(Cc3nnnn3C3CCCC3)C3CCCCC3)cc2c1	none (no result: DENV2 CPE rescue, AF4-AF9 inh, Ecoli rRNA inh, S100A4 MyoIIA)
Cc1noc(C)c1NC(=O)Nc1ccc2c(c1)C(=O)N([C@@H](C)CO)C[C@@H](C)[C@@H](CN(C)Cc1ccc(Cl)c(Cl)c1)OCCCC[C@@H](C)O2	DENV2 CPE rescue 30 (no result: PfHsp90 set2)
Clc1ccc2nc(C3CCCCC3)c(CC3CCCCC3)n2c1	DENV2 CPE rescue 38 (no result: Ecoli rRNA inh, PfHsp90 set2)
Cc1cc(C(=O)Nc2cccc3c2O[C@H](CN(C)Cc2ccc(C(=O)O)cc2)[C@H](C)CN([C@H](C)CO)C3=O)n(C)n1	DENV2 CPE rescue 46 (no result: PfHsp90 set2)
CC(=O)N(c1ccccc1C)C1CCCC1	none
C#CCOCCOCCOCCNc1nc(N2CCOCC2)nc(N2CCN(C(=O)[C@H](CCCCN)n3cc(CCCC)nn3)CC2)n1	DENV2 CPE rescue inconclusive
COc1ccc2c3c([nH]c2c1)[C@H](CO)N(C(C)=O)CC31CCN(C(=O)Nc2ccc(F)cc2)CC1	none (no result: Cneo AK release, PfHsp90 set2)
CC(=O)C12OC1CC1C3CCC4=CC(=O)CCC4(C)C3CCC12C (configuration not stated)	Ecoli rRNA inh -23
C[C@H](CO)N1C[C@H](C)[C@H](CN(C)C(=O)c2ccccc2)Oc2cc(C3=CCCC3)ccc2S1(=O)=O	DENV2 CPE rescue 27 (no result: PfHsp90 set2)
Cc1ccc(-c2nc(NC(=O)c3cc(C(C)(C)C)nn3C)sc2C)cc1Cl	DENV2 CPE rescue 55, AF4-AF9 inh inconclusive
COc1ccccc1C#Cc1ccc2c(c1)O[C@H](CN(C)C)[C@@H](C)CN([C@H](C)CO)S2(=O)=O	none (no result: PfHsp90 set2)
CO[C@@H]1CN(C)C(=O)c2ccc(NS(=O)(=O)c3ccc(Oc4ccccc4)cc3)cc2OC[C@H](C)NC[C@@H]1C	none (no result: PfHsp90 set2)
CCOC(=O)N1CCN(C2=C(NS(=O)(=O)c3ccc(Br)cc3)C(=O)c3ccccc3C2=O)CC1	AF4-AF9 inh 32 (no result: PfHsp90 set2)
C[C@H]1CN([C@@H](C)CO)C(=O)c2cccc(NC(=O)c3cnccn3)c2O[C@@H]1CN(C)Cc1ccncc1	none (no result: PfHsp90 set2)
COC(=O)[C@]12C[C@H](CC(=O)N3CCC(c4ccccc4)CC3)C(=O)N(Cc3ccccc3)C1=C[C@H](C1CCCC1)O[C@@H]2C	DENV2 CPE rescue 45 (no result: Cneo AK release, PfHsp90 set2)
COc1ccc(CNC(=O)C[C@H]2CC[C@@H](NC(=O)c3ccc4c(c3)OCO4)[C@H](CO)O2)cc1	none (no result: PfHsp90 set2)
CC(C)(C)C(=O)c1sc(Nc2ccccc2)nc1N	Ecoli rRNA inh -39 (no result: DENV2 CPE rescue)
Clc1ccccc1N1CCN(Cc2ccc(Br)o2)CC1	DENV2 CPE rescue inconclusive, Ecoli rRNA inh -35 (no result: Cneo AK release)
CCCCCc1cc(=O)oc2c(C(CCN3CCCCC3)c3ccc4c(c3)OCO4)c(OC)cc(OC)c12 (configuration not stated)	AF4-AF9 inh 26.8
Cc1noc(C)c1NC(=O)Nc1cccc2c1O[C@@H](CN(C)S(=O)(=O)c1ccccc1)[C@@H](C)CN([C@@H](C)CO)C2=O	none (no result: DENV2 CPE rescue, Cneo AK release, AF4-AF9 inh, PfHsp90 set2, S100A4 MyoIIA)
Cc1ccccc1S(=O)(=O)N[C@H]1CC[C@@H](CCn2cc(Cc3ccccc3)nn2)O[C@@H]1CO	none (no result: PfHsp90 set2)
C[C@@H]1CCCCO[C@@H](CN(C)Cc2ccc(Cl)c(Cl)c2)[C@@H](C)CN([C@@H](C)CO)C(=O)c2cc(NS(=O)(=O)c3ccc(Cl)cc3)ccc2O1	none (no result: Cneo AK release, PfHsp90 set2)
Cc1ccc(-c2ccc3c(c2)O[C@H](CN(C)C)[C@H](C)CN([C@H](C)CO)S3(=O)=O)cc1	none (no result: PfHsp90 set2)
COc1ccc(OC)c(-c2nnc3n2N=C(c2ccc(OC)c(OC4CCOC4)c2)CS3)c1 (configuration not stated)	Ecoli rRNA inh -28
O=c1ccc(N=Nc2ccccc2)ccc1O	PfHsp90 set2 125
CN(C)C(=O)C[C@@H]1CC[C@@H]2[C@@H](COc3ccc(NC(=O)C4CCOCC4)cc3C(=O)N2C)O1	none (no result: PfHsp90 set2)
Cc1ccc(CN2CCN(CC(=O)N3CCC(C(N)=O)CC3)C2=O)cc1	DENV2 CPE rescue inconclusive, AF4-AF9 inh 41
COc1ccc(OC)c2sc(N(CCN(C)C)C(=O)c3ccc4ccccc4c3)nc12	AF4-AF9 inh 28
CCCNC(=O)c1ccc(N2CCC3(CC2)CC(c2ccccc2)=NO3)c([N+](=O)[O-])c1	none
Cc1ccc(CNC(=O)CN2CCN(Cc3ccc(C)cc3)C2=O)cc1	none (no result: DENV2 CPE rescue, AF4-AF9 inh, Ecoli rRNA inh, S100A4 MyoIIA)
COc1ccccc1-c1ccc2c(c1)O[C@@H](CN(C)C(C)=O)[C@@H](C)CN([C@@H](C)CO)S2(=O)=O	none (no result: PfHsp90 set2)
O=C(N[C@@H]1CC[C@H](CCNC(=O)C2CCC2)O[C@H]1CO)c1ccccn1	none (no result: PfHsp90 set2)
CN1CCN(C(=O)C[C@H]2CC[C@@H]3[C@H](COC[C@H](O)CN3C(=O)C3CC3)O2)CC1	DENV2 CPE rescue inconclusive (no result: PfHsp90 set2)
CC1=C(C(=O)OCc2ccccc2)C(c2ccc(Br)cc2)NC(=O)N1CCCCCC(=O)O (configuration not stated)	Ecoli rRNA inh -26
COc1ccc(S(=O)(=O)N(C)C[C@H]2Oc3ccc(NC(=O)Nc4cccc5ccccc45)cc3C(=O)N([C@@H](C)CO)C[C@H]2C)cc1	none (no result: DENV2 CPE rescue, Cneo AK release, AF4-AF9 inh, PfHsp90 set2, S100A4 MyoIIA)
O=c1ccc(-c2ccc(S(=O)(=O)Nc3cccc(Br)c3)o2)n[nH]1	DENV2 CPE rescue 27.2 (no result: Cneo AK release)
Cc1cc([N+](=O)[O-])ccc1NCc1ccccc1	none (no result: DENV2 CPE rescue, AF4-AF9 inh, Ecoli rRNA inh, S100A4 MyoIIA)
COc1ccc(S(=O)(=O)NCc2ccco2)c2ccccc12	Ecoli rRNA inh -26
CN(CCc1ccccn1)C(=O)CCC1CCCN(C(=O)c2cccc(N(C)C)c2)C1 (configuration not stated)	DENV2 CPE rescue 35
CCNS(=O)(=O)c1ccc(Br)c(C(=O)OC(C)C(=O)NCC2CCCCC2)c1 (configuration not stated)	DENV2 CPE rescue 43
CO[C@@H]1CN(C)C(=O)c2ccc(NS(=O)(=O)c3cn(C)cn3)cc2OC[C@@H](C)N(CC2CC2)C[C@H]1C	DENV2 CPE rescue 21 (no result: PfHsp90 set2)
Cc1onc(-c2c(F)cccc2Cl)c1C(=O)N1CCSCC1	Ecoli rRNA inh -29 (no result: PfHsp90 set2)
O=C(Nc1cccc(C(F)(F)F)c1)c1csc(COCCO)n1	DENV2 CPE rescue 24 (no result: PfHsp90 set2)
CC/C(=N\NC(=O)c1ccc2c(c1)OCO2)c1ccccc1	DENV2 CPE rescue 33
Cc1ccccc1N1CCN(Cc2ccc(Br)o2)CC1	Ecoli rRNA inh -27
